How the values were obtained:
[1] = tested on: A. baumannii; assay: Membrane depolarization, DiSC 3; type: cell-based, Acinetobacter baumannii; settings: 1 and 2X MIC, 2 hours
Summary of the method: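 Cells suspended at 0.5 McFarland in 5 mM HEPES/20 mM glucose, pH 7.4, with DiSC3(5) at 1 μM final. Test compound at 1 and 2X MIC; controls were untreated cells, polymyxin B and daptomycin. Incubated 2 h at 37°C. Fluorescence read at ex 622 nm/em 670 nm; dye release into medium raises signal.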

[2] = tested on: E. coli K12; assay: Inner membrane permeabilization assay; type: cell-based, Escherichia coli; settings: E. coli K12, 0.5, 1 and 2X MIC, monitored for 180 mins, absorbance 415 nm, 37 °C, triplicate
Summary of the method: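 Assay for β-galactosidase release into the medium using ONPG as substrate, adapted from a published method. Test compound was dissolved in PBS at 1 mg/mL, annealed at 80 °C for 30 min, aged overnight, then diluted in PBS or media. Controls were polymyxin B (positive) and bacteria with ONPG and PBS (negative). o-Nitrophenol absorbance at 415 nm was read at intervals at 37 °C.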

[3] = tested on: E. coli K12; assay: Zeta potential of treated bacteria by DLS; type: cell-based, Escherichia coli; settings: E. coli K12, PAs at 10X MIC
[4] = tested on: A. baumannii; assay: Membrane permeability, PI uptake; type: cell-based, Acinetobacter baumannii; settings: 1 and 2X MIC, 2 hours
Summary of the method: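 Bacteria washed and resuspended at 0.3 McFarland in 5 mM HEPES/20 mM glucose, pH 7.4, with propidium iodide at 7.5 μg/mL final. Test compound was given to MRSA JE2 at 0.5, 1 and 2X MIC and to A. baumannii at 1 and 2X MIC. Controls were untreated cells, polymyxin B and daptomycin. Incubated 2 h at 37°C; fluorescence read at ex 535 nm/em 615 nm.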

[5] = tested on: MRSA JE2; assay: Zeta potential of treated bacteria by DLS; type: cell-based, Staphylococcus aureus; settings: 1 hour treatment
Summary of the method: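 Bacteria were cultured 18–20 h, resuspended in PBS and adjusted to 5 X 10^7 CFU/mL. They were treated 1 h with test compound at 10X MIC; test compound was pre-annealed in PBS and aged overnight. Controls were untreated cells, polymyxin B and daptomycin. Zeta potential was then measured by DLS at 25 °C.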

Substance | order of activity, DiSC 3(5) [1] | order of membrane permeability (ONPG) [2] | change of bacterial zeta potential [3] | PI intensity (membrane permeability) [4] | change of bacterial zeta potential [5]
Polymyxin B [PMB] | PA 26 > PMB > PA 9 | PMB > PA 26 > PA 3 > PA 9 | does not show a notable change | significant increase in PI intensity | –
daptomycin | – | – | – | – | induces (slightly) the zeta potential to be more negative

From PMC10939825 (Chemistry (Weinheim an der Bergstrasse, Germany), 2024)
